# Assay outcomes deposited in PubChem by several laboratories.
# A selection: hits, their analogues and other compounds. The true share with any hit is near 12%.
# Cl transport mod: modulators of human KCC2 chloride dependent transport; KCC2 cells, thallium flux FluoZin-2 fluorescence; Q9H2X9; AID 1456; B-score of Tl+ flux slope (higher = more flux/activation; lower = inhibition) at 10 µM; hit rate 2.2% among 190,000;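 active means thallium flux slope and its plate-corrected score both differing from the plate sample mean at a set confidence after two filtering rounds, in either direction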;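 further: slope of fluorescence scaled to starting intensity during 10 to 20 s after thallium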
# WT yeast gro inh: growth inhibition of WT yeast, mitochondrial fusion screen | inhibition, % at 10 µM | mitochondrial fusion phenotypic screen, WT strain | hit rate 2.1% among 190,000; in the data active means inhibition above about 58%; tested in S. cerevisiae
# Diaph act CS: diaphorase activation or chemical reduction counter-screen. hit rate 0.005% among 190,000. AID 1229. Diaphorase/resazurin coupled assay, resorufin fluorescence, 16 min; hits give high values; 1 = vehicle wells, 0 = NADH-free wells. activation factor at 20 µM;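 active means diaphorase activity raised at least twofold by the compound at 20 µM; inactive means activation factor below 2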
#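 System – purified diaphorase enzyme from Clostridium kluyveri · Input – enzyme 0.07 U/mL final · Also added – final NADH 0.114 mM, resazurin 0.1 mM · Measured by – fluorescence of resorufin, 544 nm excitation, 590 nm emission · Timing – 16 min enzyme reaction, ambient temperature · Measure – resorufin increase flagging diaphorase activators or reducers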
# Lmaj promast: reduces viability of Leishmania major promastigotes; hit rate 9% among 200,000; resazurin fluorescence viability; inhibition, % at 10 µM; AID 1063; in the data active means inhibition above about 50%;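 further: promastigotes grown with compound for 44 hours at 28 °C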
# ROMK mod: human ROMK K+ channel modulation, primary screen | P48048 | Tet-inducible ROMK, thallium flux fluorescence; actives lie on both sides | B-score at 10 µM | hit rate 2% among 130,000;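 active means signal ratio slope over the read window, or its plate-corrected B-score, at least 3 SD from the plate mean, either direction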;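 further: B-score of the F/F0 ratio slope over 7 to 12 s after thallium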
# Target sequence (P48048 whole entry, looked up): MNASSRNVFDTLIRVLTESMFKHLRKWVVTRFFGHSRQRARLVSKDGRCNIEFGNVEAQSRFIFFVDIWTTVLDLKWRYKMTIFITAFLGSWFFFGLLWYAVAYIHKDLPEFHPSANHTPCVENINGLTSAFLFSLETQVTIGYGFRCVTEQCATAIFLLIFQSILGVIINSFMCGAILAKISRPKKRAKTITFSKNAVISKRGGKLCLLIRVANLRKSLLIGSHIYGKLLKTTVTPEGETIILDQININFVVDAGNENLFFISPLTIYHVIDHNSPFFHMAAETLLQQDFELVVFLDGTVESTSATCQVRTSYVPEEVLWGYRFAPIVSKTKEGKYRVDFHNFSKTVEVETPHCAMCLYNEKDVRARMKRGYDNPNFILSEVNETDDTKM
# Diaphorase inh: diaphorase inhibition or chemical oxidation counter-screen; diaphorase resazurin-to-resorufin fluorescence, NADH, 16 min; bacterial (C. kluyveri) enzyme, not human; hit rate 0.69% among 190,000; inhibition, % at 20 µM;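 active means primary screen inhibition at 20 µM above a set limit, cut at about 50% in these data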;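 further: plate controls were DMSO with full reaction for no effect and wells lacking NADH for full effect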
#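 Assay system – diaphorase enzyme from Clostridium kluyveri · Amount – diaphorase 0.14 U/mL (working solution) · Times – reaction incubation of 16 min at room temperature · Controls – No-NADH positive control and DMSO neutral control · Signal – resorufin fluorescence 544/590 nm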
# * hit, by the source's call; x = no result given.
SMILES,Cl transport mod,WT yeast gro inh,Diaph act CS,Lmaj promast,ROMK mod,Diaphorase inh
CC(=O)N1c2ccc(N=Cc3cc(Br)cc(Br)c3O)cc2CC1C (stereo not drawn),-0.113,x,x,x,x,x
CCOC(=O)c1ccc(NC(=O)CSC(=S)N2CCOCC2)cc1,2.04,-2.7,0.9,97.3*,-1.48,13.0
CCNc1ccc(C(=O)Nc2ccc3nc(C)sc3c2)cc1[N+](=O)[O-],-0.0328,5.7,0.9,5.4,x,9.2
Cc1nnc(NC(=O)CCNC(=O)c2ccccc2Cl)s1,-0.0556,7.8,0.9,-8.2,0.832,5.9
O=C(O)CCn1c(C2CCCCC2)nc2ccccc21,0.552,8.1,0.8,-8.2,x,23.1
Cc1ccc2[nH]c3c(c2c1)CN(C(=O)CN1CCN(c2cccc(C)c2C)CC1)CC3,-0.447,49.6,0.7,65.9*,x,32.7
Cc1ccccc1NC(=O)CCN1CCN(C/C=C/c2ccccc2)CC1,x,22.0,0.9,88.3*,-1.19,9.3
Oc1cccc2ccc(Nc3ccccn3)nc12,-0.362,-12.7,0.6,100.5*,1.12,44.2
CSc1cccc(CN2CCC(CO)(Cc3ccccc3)CC2)c1,-0.235,1.8,0.9,88.5*,-0.0749,13.3
CC(C)(C)c1cccc(/C=N/O)c1O,x,6.5,0.9,52.5*,-2,14.7
CCc1nc(N2CCC(C)CC2)c2oc3ccccc3c2n1,-0.43,73.4*,0.9,5.8,x,13.6
Cc1c(-c2ccccc2)nc2ccccc2c1C(=O)NCc1cccs1,-0.359,-6.2,0.9,2.2,x,9.7
Cc1cc(C)c(S(=O)(=O)N2CCCOC2CNC(=O)C(=O)NCc2cccs2)c(C)c1 (stereo not drawn),-0.517,-21.2,1,2.6,0.0247,-0.6
CCOC(=O)c1c(C)oc2c1c(C=NC1CCS(=O)(=O)C1)c(O)c1ccccc12 (stereo not drawn),0.262,-4.9,0.2,28.1,x,75.8*
COc1cccc(N2CCN(C(=O)c3c(C)nn(-c4ccccc4)c3C)CC2)c1,0.641,26.9,1.1,-2.0,-0.162,-8.3
C=CCOc1cccc(/C=N/NC(=O)CN(c2cc(Cl)ccc2OC)S(=O)(=O)c2ccc(C)c([N+](=O)[O-])c2)c1,-0.484,-12.9,0.9,98.6*,-0.409,12.2
COc1ccc2cc3cc(C(=O)Nc4ccccc4N4CCN(C)CC4)oc3nc2c1,x,19.2,1.1,99.5*,x,-9.0
O=C(CC12CC3CC(CC(C3)C1)C2)NCC(c1ccc(F)cc1)N1CCOCC1 (stereo not drawn),0.0549,1.9,1,-1.4,0.435,0.9
CCN(CC)CCn1c2ccc(F)cc2c2nc(C)sc21,x,8.0,0.9,5.7,x,10.6
COc1ccc(Cl)cc1C(=O)NNC(=S)NC1CCCCC1,-0.189,x,x,x,x,x
CCN(CC)c1ccc(/C=N/Nc2nc3ccccc3[nH]2)c(O)c1,-0.000476,-9.9,0.9,100.3*,0.331,8.7
COCCNC(=O)c1ccc(CN2CCc3ccccc3C2)cc1,-1.02,-6.7,1,-4.0,-0.645,-4.3
CC(=O)NC1C(OCc2ccccc2)OC2COC(C)(C)OC2C1O (stereo not drawn),x,1.5,0.9,10.1,x,13.4
O=C1CN(/N=C/c2ccc([N+](=O)[O-])o2)C(=O)N1,-3.87,3.2,0.9,95.2*,x,14.7
CCOc1ccccc1N1CN(C2CCCCC2)CNC1=S,0.95,x,x,x,x,x
SMILES,Cl transport mod,WT yeast gro inh,Diaph act CS,Lmaj promast,ROMK mod,Diaphorase inh
Cc1ccc(S(=O)(=O)NC(=O)N(C)C2CCCCC2)cc1,0.118,x,x,x,x,x
COC(=O)C(C)NC(=O)C1CCCN1S(=O)(=O)c1cc(C)c(Cl)cc1C (stereo not drawn),-4.34*,11.7,0.9,-6.1,x,12.0
Cc1ccc(CNCc2cccnc2)cc1,-0.13,-20.0,0.9,92.7*,x,9.8
Cc1sc2ncnc(SCc3ccc(C(=O)O)cc3)c2c1C,1.37,1.4,0.8,-4.3,-0.0906,17.9
Cc1ccccc1CC1(CO)CCCN(Cc2c(C)nn(C)c2Cl)C1 (stereo not drawn),-0.391,10.4,1,11.8,-0.528,-3.8
CCOC(=O)c1ccc2c(c1)N(Cc1ccccc1C)C(=O)c1ccccc1S2=O (stereo not drawn),-0.189,-11.7,x,99.2*,-1.14,x
O=C1CCN(C(=O)CSc2ccc(Cl)cc2)N1,0.33,2.8,0.8,-7.0,0.294,15.4
S=c1[nH]nc(-c2cc(-c3ccccc3)n[nH]2)n1/N=C/c1cccc(Cl)c1,0.0594,x,x,x,x,x
Cc1cc(C(=O)c2ccc(C(C)(C)C)cc2)c(NC(=O)CCl)s1,-0.0429,54.6,0.8,96.3*,0.128,19.3
Cc1cccc(OCc2nnc(SCC(=O)Nc3cccc(C(=O)N4CCOCC4)c3)o2)c1C,-2.24,-12.6,1,-8.3,-0.148,4.0
COc1cccc(NC(=S)N2CCN(C/C=C/c3ccccc3)CC2)c1,-2.47,15.7,0.8,95.2*,-2.12,15.0
CCN(CC)S(=O)(=O)c1ccc(C)c(NC(=O)CSc2ncc(C(F)(F)F)cc2Cl)c1,-1.31,-5.3,1,-10.5,0.7,4.1
CCn1ncc(CN2CCN(Cc3cccc(OC)c3)C(CCO)C2)c1C (stereo not drawn),1.31,1.4,1,0.2,0.829,3.2
COc1ccccc1NC(=O)C1CCC(CNc2c(N3CCCCC3)c(=O)c2=O)CC1 (stereo not drawn),0.55,x,x,x,-0.0973,x
COc1cc(O)c(C(CC(=O)N2CCCCC2)c2ccc(N(C)C)cc2)c(OC)c1 (stereo not drawn),1.08,x,x,x,x,x
O=C1CCCC(=O)N1c1ccc(Oc2ccc(Cl)cc2)cc1,0.505,14.7,1,23.1,x,3.5
Cc1nc2cccc(C(=O)NCc3ccccc3)c2o1,x,-2.1,0.8,11.3,0.803,22.4
CN(C)CCCN(C(=O)CCc1ccccc1)c1nc2ccc(Cl)cc2s1,-0.651,91.3,1,87.5*,-1.88,-2.4
COc1cc2c(cc1O)CC[n+]1cc3c(OC)c(OC)ccc3cc1-2,0.147,-5.6,1.1,19.0,1,-7.8
O=C(c1cc2ccccc2o1)N1CCCC1,0.476,21.6,1,-2.4,-0.169,3.8
CCC(C)n1c(SCC(=O)Nc2ccccc2C(F)(F)F)nc2ccsc2c1=O (stereo not drawn),-0.829,18.3,0.8,95.9*,x,22.0
CC1=NN(c2ccccc2)C(=O)C1N=Nc1ccc(C)cc1 (stereo not drawn),1.04,7.0,0.9,-1.3,0.0238,12.3
O=C(NC1CCCC1)C(c1ccncc1)N(Cc1ccccc1)C(=O)c1ccc(-c2ccccc2)[nH]1 (stereo not drawn),-2.13,11.6,0.9,97.2*,-0.817,9.9
